Assay results: ChEMBL document CHEMBL1122337, “Syntheses of iron bis(pyridoxal isonicotinoylhydrazone)s and the in vivo iron-removal properties of some pyridoxal derivatives” (J Med Chem, 1983)

How the values were obtained:
Assay type in all cases: ADME, organism-based
Rattus norvegicus [1] = test: % distribution of the radioiron in blood of rats followed by intravenous injection of transferrin pre-incubated with 10 mg of chelating agent; conditions: in vivo
How it was run: (§1)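 Normal rats. Fresh rat plasma was labelled with ⁵⁹FeCl₃ plus excess citrate (citrate:Fe >50:1; final 0.5 μCi ⁵⁹Fe/mL). It was preincubated with 10 mg chelating agent and 1 mL was injected iv. Blood (1 mL), weighed liver portions, and whole spleen and kidney were counted in a well-type gamma counter. Feces and urine were collected separately in metabolic cages. Results are percent of injected ⁵⁹Fe ± SD.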

Rattus norvegicus [2] = test: % distribution of the radioiron in rat spleen followed by intravenous injection of transferrin pre-incubated with 10 mg of chelating agent; conditions: in vivo; how it was run: as §1
Rattus norvegicus [3] = test: % distribution of the radioiron in rat liver followed by intravenous injection of transferrin preincubated with 10 mg of chelating agent; conditions: in vivo; how it was run: as §1
Rattus norvegicus [4] = test: % distribution of the radioiron in rat kidney followed by intravenous injection of transferrin pre-incubated with 10 mg of chelating agent; conditions: in vivo; how it was run: as §1
Rattus norvegicus [5] = test: % excretion of radioiron determined in urine of rat followed by intravenous injection of transferrin preincubated with 10 mg of chelating agent; conditions: in vivo; how it was run: as §1
Rattus norvegicus [6] = test: % excretion of radioiron determined in feces of rat followed by intravenous injection of transferrin pre-incubated with 10 mg of chelating agent; conditions: in vivo; how it was run: as §1
Rattus norvegicus [7] = test: % distribution of the radioiron in rat kidney followed by intravenous injection of chelating agent; conditions: in vivo
Rattus norvegicus [8] = species on record: Rattus norvegicus; test: […] determined in urine of rat followed by […] of chelating agent; conditions: in vivo, iv
How it was run: (§2)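 Normal rats. Storage iron was labelled with [⁵⁹Fe]ferritin, given im as 1 mL in sterile normal saline (0.2–0.4 μCi ⁵⁹Fe/mL, 40 μg ferritin iron). The ferritin was prepared in vivo from [⁵⁹Fe]citrate in iron-dextran-loaded rats. Chelator was given separately afterwards, 40 mg im as aqueous solution. Blood, liver, spleen and kidney were gamma-counted. Stool and urine were collected separately in metabolic cages. Results are percent of injected ⁵⁹Fe.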

Rattus norvegicus [9] = test: % distribution of the radioiron in rat spleen followed by intravenous injection of chelating agent; conditions: in vivo
Rattus norvegicus [10] = species on record: Rattus norvegicus; test: […] determined in faces of rat followed by […] of chelating agent; conditions: in vivo, iv; how it was run: as §2
Rattus norvegicus [11] = test: % distribution of the radioiron in blood of rat followed by intravenous injection of chelating agent; conditions: in vivo
Rattus norvegicus [12] = test: % distribution of the radioiron in rat liver followed by intravenous injection of chelating agent; conditions: in vivo

Structure (SMILES)	Distribution (Rattus norvegicus [1]) [%]	Distribution (Rattus norvegicus [2]) [%]	Distribution (Rattus norvegicus [3]) [%]	Distribution (Rattus norvegicus [4]) [%]	Distribution (Rattus norvegicus [5]) [%]	Distribution (Rattus norvegicus [6]) [%]	Distribution (Rattus norvegicus [7]) [%]	Distribution (Rattus norvegicus [8]) [%]	Distribution (Rattus norvegicus [9]) [%]	Distribution (Rattus norvegicus [10]) [%]	Distribution (Rattus norvegicus [11]) [%]	Distribution (Rattus norvegicus [12]) [%]
CC(=O)OCc1cnc(C)c(O)c1/C=N\NC(=O)c1ccncc1	31.7	0.6	15.7	0.8	0.8	10.4						
Cc1ncc(CO)c(/C=N/NC(=O)c2cccnc2)c1O	39.6	0.9	16.2	1	0.3	6						
Cc1ncc(CO)c(/C=N/NC(=O)OC(C)(C)C)c1O							0.4	0.08	0.55	7.3	19.4	63.2
Cc1ncc(CO)c(/C=N/Nc2nc(-c3ccccc3)cs2)c1O							0.5	0.04	0.6	8.2	19.6	66.7
Cc1ncc(CO)c(/C=N/NC(N)=O)c1O							0.3	0.09	1	4.1	12.3	82.4
CC(=O)N(O)CCCCCNC(=O)CCC(=O)N(O)CCCCCNC(=O)CCC(=O)N(O)CCCCCN [DEFEROXAMINE]	7.4	0.2	3	0.6	62.9	18.7	0.3	0.08	0.4	15.5	1.8	71.3
Cc1csc(N/N=C/c2c(CO)cnc(C)c2O)n1							0.4	0.01	0.8	6.5	19.1	60.2
Cc1ncc(CO)c(/C=N/NC(=O)c2ccnc3ccccc23)c1O	27.9	0.6	12.6	1	0.4	6.8						
CCOC(=O)N/N=C/c1c(CO)cnc(C)c1O							0.4	0.03	0.7	8.6	19	63.8
COc1ccc(COC(=O)N/N=C/c2c(CO)cnc(C)c2O)cc1	27	0.6	14.7	0.8	0.02	3.3						
Cc1ncc(CO)c(/C=N/NC(=O)c2ccncc2)c1O [PYRIDOXAL ISONICOTINOYL HYDRAZONE]	32	0.4	9.6	0.6	4.3	32.8	0.3	0.05	0.5	12	2.3	78.7
